# Measured values gathered from unrelated publications.
# Target: D(2) dopamine receptor (DRD2, Homo sapiens, UniProt P14416)
Compound,assay,system,setting,endpoint,value
CN(CCN1CCC(OC(=O)Nc2ccccc2-c2ccccc2)CC1)C(=O)c1ccc(CN2CCC(C(N)=O)CC2)cc1,"ligand displacement, radioligand",,1 µM,inhibition,-8%
CCN(CC)CCCC[C@H](NC(=O)[C@H](CC(C)C)NC(=O)[C@H](C)NC(=O)[C@H](Cc1ccccc1)NC(=O)c1ccc(C(C)(C)C)cc1)C(=O)N[C@@H](CO)C(=O)OC,"ligand displacement, radioligand",,10 µM,inhibition,40%
OC(c1ccc(F)cc1)C(F)(F)CCN1CCC(O)(c2ccc(Cl)cc2)CC1 (racemic),"ligand displacement, radioligand",,10 µM,inhibition,> 50%
Clc1ccc2c(C3CCN(CCc4c[nH]c5ccccc45)CC3)c[nH]c2c1,"ligand displacement, radioligand",,10 µM,inhibition,98%
CCc1ccc(OCC(=O)N2CCN(Cc3ccc4c(c3)OCO4)CC2)c(Br)c1,"enzyme activity, inhibitor",,10 µM,inhibition,23.1%
C[C@H](C(=O)N[C@H]1COc2ccccc2[C@@H]1S(C)(=O)=O)c1ccc(F)cc1,cell-free assay,,10 µM,inhibition,-3%
c1ccc(C2(N3CCCCC3)CCCCC2)cc1,"enzyme activity, inhibitor",,10 µM,inhibition,18.1%
CC(C)Cn1cnc2c(N)nc3ccccc3c21,"ligand displacement, radioligand",,10 µM,inhibition,14%
COc1ccc(S(=O)(=O)N2CCCCC2)cc1C,"ligand displacement, radioligand",,10 µM,inhibition,< 30%
CNc1nc2cc(OCCCCN3CCC(c4cccc(Cl)c4Cl)CC3)ccc2s1,"β-arrestin recruitment, agonist",HTLA,,Emax,< 20%
c1ccc(C(NCCNC(c2ccccc2)c2ccccc2)c2ccccc2)cc1,cell-free assay,,10 µM,inhibition,31%
N#CC1(c2ccccn2)CCN(Cc2cc(C(=O)O)c(=O)n3ccccc23)CC1,cell-free assay,,10 µM,inhibition,-16.8%
COc1ccc(N=Nc2ccc3[nH]cc(CCN(C)C)c3c2)cc1,"ligand displacement, radioligand",,10 µM,inhibition,< 50%
COCc1c(-c2cc3cc(C)cc(OC)c3s2)c2c(N)ncnn2c1CN1CCNC(=O)C1,"ligand displacement, radioligand",,10 µM,inhibition,19%
Cc1c(N2CCNCC2)nc2ccc(Br)cc2c1C(=O)NC[C@H](CCC(=O)O)c1ccccc1Cl,ligand displacement,,10 µM,inhibition,2.75%
COc1ccc(C(=O)NCc2cc(C(C)C)no2)cc1OC1CCN(C)CC1,"ligand displacement, radioligand",,10 µM,inhibition,18%
